According to ChEMBL document CHEMBL1687902, “Discovery of potent inhibitors of soluble epoxide hydrolase by combinatorial library design and structure-based virtual screening” (J Med Chem, 2011):

Legend:
[1] = Inhibition of chimeric mouse-human sEH assessed as 6,8-difluoro-4-methylumbelliferyl trans-2,3-epoxy-3-phenylpropylcarbonate hydrolysis preincubated for 10 mins before addition of substrate by fluorometric assay
[2] = Metabolic stability in human liver microsomes assessed as compound remaining after 30 mins; format: ADME, Microsome; conditions: read-out: Stability
Summary of the method: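 Pooled human liver microsomes, compound at 1 μM in 100 mM phosphate buffer pH 7.4. NADP+ regenerating system (1 mM NADP+, 5 mM isocitric acid, 1 U/mL isocitric dehydrogenase) with 1 mM MgCl2. Read-out is percent parent remaining after 30 min incubation.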

[3] = test system: soluble epoxide hydrolase (Chlorocebus aethiops); test: Inhibition of native sEH in african green monkey COS7 cells assessed as 11,12-epoxyeicosatrienoic acid hydrolysis preincubated for 1 hr before substrate addition measured after 2 hrs by LC/MS/MS; conditions: cos-7

Row | Structure (SMILES) | IC50 [1] [nM] | remaining at 0.5 h [2] [%] | IC50 [3] [nM]
1 | CC(=O)c1ccc(N2CCC(CC(=O)Nc3nc4c(C)cccc4o3)CC2)cc1 | 109 |  | 
2 | CC(C)(C)OC(=O)N1CCC(CC(=O)Nc2nc3ccccc3o2)CC1 | 94.3 | 83 | 10.3
3 | Cc1cc(C)c2oc(NC(=O)CC3CCN(C(=O)OC(C)(C)C)CC3)nc2c1 | 73 | 22 | 4.38
4 | Cc1cccc2oc(NC(=O)CC3CCN(C(=O)OC(C)(C)C)CC3)nc12 | 272 |  | 
5 | Cc1ccc2nc(NC(=O)CC3CCN(C(=O)OC(C)(C)C)CC3)oc2c1 | 202 |  | 
6 | CC(=O)c1ccc(N2CCC(CC(=O)Nc3nc4ccc(C)cc4o3)CC2)cc1 | 184 |  | 

Stronger by IC50 [1], values ahead:

Row | IC50 [1] [nM] | remaining at 0.5 h [2] [%] | IC50 [3] [nM] | Structure (SMILES)
7 | 6.92 | 43 | 1.54 | CC(C)(C)OC(=O)N1CCC(CC(=O)Nc2nc3cc(Cl)ccc3o2)CC1
8 | 11.4 | 6 | 0.486 | Cc1ccc2oc(NC(=O)CC3CCN(C(=O)OC(C)(C)C)CC3)nc2c1
9 | 19.4 | 62 | 22 | CC(=O)c1ccc(N2CCC(CC(=O)Nc3nc4ccccc4o3)CC2)cc1
10 | 3.58 | 45 | 4.68 | CC(=O)c1ccc(N2CCC(CC(=O)Nc3nc4cc(Cl)ccc4o3)CC2)cc1
11 | 3.61 | 53 | 5.76 | CC(=O)c1ccc(N2CCC(CC(=O)Nc3nc4cc(C)ccc4o3)CC2)cc1
12 | 46.5 | 22 | 1.42 | CC(=O)c1ccc(N2CCC(CC(=O)Nc3nc4cc(C)cc(C)c4o3)CC2)cc1
